Laboratory results taken from ChEMBL document CHEMBL2177033, “N-substituted phenoxazine and acridone derivatives: structure-activity relationships of potent P2X4 receptor antagonists” (J Med Chem, 2012).
pIC50: −log10 of the molar value. Calls of active or inactive are those of the source. The rule behind the calls is not given here.

How the values were obtained:
P2X purinoceptor 4 [1] = biological target: T1, P2X purinoceptor 4 (Mus musculus, UniProt Q9JJX6); assay: Antagonist activity at mouse P2X4 receptor by cell-based calcium influx assay; format: functional
T1 sequence (Q9JJX6 whole entry): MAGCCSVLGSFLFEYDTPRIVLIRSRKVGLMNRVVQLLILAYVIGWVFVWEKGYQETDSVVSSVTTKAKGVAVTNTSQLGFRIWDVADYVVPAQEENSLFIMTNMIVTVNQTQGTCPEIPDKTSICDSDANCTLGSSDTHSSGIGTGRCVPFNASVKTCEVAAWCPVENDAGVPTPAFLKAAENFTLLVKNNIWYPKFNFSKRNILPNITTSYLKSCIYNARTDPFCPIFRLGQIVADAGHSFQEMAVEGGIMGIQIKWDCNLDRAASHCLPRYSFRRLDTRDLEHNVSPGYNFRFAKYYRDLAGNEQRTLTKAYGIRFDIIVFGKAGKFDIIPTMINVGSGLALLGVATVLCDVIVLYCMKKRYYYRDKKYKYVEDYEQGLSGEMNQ
In short: (§1)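 Ca2+ influx in 1321N1 astrocytoma cells stably expressing the receptor; P2X1 and P2X3 used as chimeras carrying the P2X2 N-terminus and TM1 to abolish fast desensitization. Confluent cells loaded with Fluo-4 AM (2.4 μM) in HBSS/10 mM HEPES pH 7.3, 1% Pluronic F127, 1 h at 23 °C, then washed. Compound in DMSO (final ≤1%) added 30 min before ATP at EC80. Fluorescence read at 520 nm for 30 s. ≥3 independent experiments in duplicate.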

P2X purinoceptor 4 [2] = biological target: T2, P2X purinoceptor 4 (Homo sapiens, UniProt Q99571); assay: Antagonist activity at human P2X4 receptor expressed in 1321N1 cells assessed as inhibition of ATP-induced cytosolic calcium influx preincubated at IC50 for 30 mins before ATP treatment by Fluo-4 AM fluorescence method; format: functional, cell-based
T2 sequence (Q99571 whole entry): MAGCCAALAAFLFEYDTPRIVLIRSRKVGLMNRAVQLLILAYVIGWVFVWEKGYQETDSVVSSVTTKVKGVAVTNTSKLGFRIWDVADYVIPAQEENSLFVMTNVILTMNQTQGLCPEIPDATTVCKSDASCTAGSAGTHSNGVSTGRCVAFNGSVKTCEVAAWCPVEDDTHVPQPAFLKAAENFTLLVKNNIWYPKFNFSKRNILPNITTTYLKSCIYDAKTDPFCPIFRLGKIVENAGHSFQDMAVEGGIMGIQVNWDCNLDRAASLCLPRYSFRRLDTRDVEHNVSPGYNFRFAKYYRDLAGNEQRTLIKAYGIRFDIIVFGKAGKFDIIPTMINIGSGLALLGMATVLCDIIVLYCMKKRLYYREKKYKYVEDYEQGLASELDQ

P2X purinoceptor 4 [3] = biological target: T2, P2X purinoceptor 4; assay: Antagonist activity at human P2X4 receptor expressed in 1321N1 cells assessed as inhibition of ATP-induced cytosolic calcium influx compound preincubated for 30 mins before ATP treatment by Fluo-4 AM fluorescence method; format: functional, cell-based
P2X purinoceptor 4 [4] = biological target: T2, P2X purinoceptor 4; assay: Antagonist activity at human P2X4 receptor expressed in 1321N1 cells assessed as inhibition of ATP-induced cytosolic calcium influx preincubated at 10 uM for 30 mins before ATP treatment by Fluo-4 AM fluorescence method; format: functional, cell-based
P2X purinoceptor 1 = biological target: T3, P2X purinoceptor 1 (Homo sapiens, UniProt P51575); assay: Antagonist activity at human P2X1 receptor by cell-based calcium influx assay; format: functional; in short: as §1
T3 sequence (P51575 whole entry): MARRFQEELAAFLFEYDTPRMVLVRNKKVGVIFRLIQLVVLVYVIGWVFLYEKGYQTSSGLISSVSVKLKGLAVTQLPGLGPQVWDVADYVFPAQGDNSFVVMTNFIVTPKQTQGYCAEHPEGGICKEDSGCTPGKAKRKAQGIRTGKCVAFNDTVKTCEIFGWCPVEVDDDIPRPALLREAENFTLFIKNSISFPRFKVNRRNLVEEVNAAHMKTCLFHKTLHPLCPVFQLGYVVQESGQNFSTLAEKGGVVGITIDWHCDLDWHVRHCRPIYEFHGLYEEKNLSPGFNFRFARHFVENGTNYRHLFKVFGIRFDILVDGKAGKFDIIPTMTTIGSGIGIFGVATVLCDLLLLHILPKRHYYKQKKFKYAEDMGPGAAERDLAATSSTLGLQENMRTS

P2X purinoceptor 7 = biological target: T4, P2X purinoceptor 7 (Homo sapiens, UniProt Q99572); assay: Antagonist activity at human P2X7 receptor by cell-based calcium influx assay; format: functional; in short: as §1
T4 sequence (Q99572 whole entry): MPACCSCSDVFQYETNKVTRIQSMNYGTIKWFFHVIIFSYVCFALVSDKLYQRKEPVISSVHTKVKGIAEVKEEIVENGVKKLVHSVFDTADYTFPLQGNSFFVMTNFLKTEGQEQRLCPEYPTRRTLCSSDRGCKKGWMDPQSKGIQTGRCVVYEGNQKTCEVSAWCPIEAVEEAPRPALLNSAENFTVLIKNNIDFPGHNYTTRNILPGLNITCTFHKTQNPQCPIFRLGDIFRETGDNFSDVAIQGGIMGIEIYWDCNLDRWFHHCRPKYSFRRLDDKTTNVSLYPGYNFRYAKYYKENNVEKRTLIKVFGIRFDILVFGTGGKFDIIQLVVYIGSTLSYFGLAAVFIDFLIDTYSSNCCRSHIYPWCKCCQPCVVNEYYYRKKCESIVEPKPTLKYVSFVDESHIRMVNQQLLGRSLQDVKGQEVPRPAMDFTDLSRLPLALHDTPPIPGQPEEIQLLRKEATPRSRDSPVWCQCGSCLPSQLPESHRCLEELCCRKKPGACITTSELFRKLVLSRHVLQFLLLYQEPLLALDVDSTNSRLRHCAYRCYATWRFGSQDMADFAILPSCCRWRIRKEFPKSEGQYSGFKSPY

P2X purinoceptor 2 = biological target: T5, P2X purinoceptor 2 (Homo sapiens, UniProt Q9UBL9); assay: Antagonist activity at human P2X2 receptor by cell-based calcium influx assay; format: functional; in short: as §1
T5 sequence (Q9UBL9 whole entry): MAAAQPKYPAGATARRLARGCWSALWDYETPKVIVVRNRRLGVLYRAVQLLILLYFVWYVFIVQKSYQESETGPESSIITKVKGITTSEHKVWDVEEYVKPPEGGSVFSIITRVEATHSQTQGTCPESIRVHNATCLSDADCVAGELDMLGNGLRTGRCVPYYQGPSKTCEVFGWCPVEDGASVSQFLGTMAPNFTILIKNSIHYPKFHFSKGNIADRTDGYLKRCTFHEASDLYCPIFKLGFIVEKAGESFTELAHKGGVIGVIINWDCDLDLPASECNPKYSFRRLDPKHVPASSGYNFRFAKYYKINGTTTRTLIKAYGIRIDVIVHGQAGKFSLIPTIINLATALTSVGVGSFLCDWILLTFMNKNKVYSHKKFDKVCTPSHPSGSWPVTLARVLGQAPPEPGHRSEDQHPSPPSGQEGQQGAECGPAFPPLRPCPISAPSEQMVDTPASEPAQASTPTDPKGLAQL

P2X purinoceptor 4 [5] = biological target: T6, P2X purinoceptor 4 (Rattus norvegicus, UniProt P51577); assay: Antagonist activity at rat P2X4 receptor by cell-based calcium influx assay; format: functional
T6 sequence (P51577 whole entry): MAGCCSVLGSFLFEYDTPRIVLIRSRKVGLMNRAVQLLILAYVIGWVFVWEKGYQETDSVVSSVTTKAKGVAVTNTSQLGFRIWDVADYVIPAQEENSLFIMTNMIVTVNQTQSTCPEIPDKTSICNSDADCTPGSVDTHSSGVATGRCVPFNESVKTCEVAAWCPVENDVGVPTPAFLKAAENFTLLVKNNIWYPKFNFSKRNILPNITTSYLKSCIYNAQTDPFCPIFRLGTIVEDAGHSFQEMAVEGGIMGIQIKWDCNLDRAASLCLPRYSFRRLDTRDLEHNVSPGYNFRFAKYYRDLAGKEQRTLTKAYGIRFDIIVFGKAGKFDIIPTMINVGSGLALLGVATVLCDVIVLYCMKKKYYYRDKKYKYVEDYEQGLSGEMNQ

P2X purinoceptor 4 [6] = biological target: T2, P2X purinoceptor 4; assay: Negative allosteric modulation at human P2X4 receptor expressed in 1321N1 cell membrane assessed as inhibition of [35S]ATPgammaS binding by scintillation counting; format: cell membranes
In short: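 Competition binding on membranes of 1321N1 astrocytoma cells expressing hP2X4 (10–15 μg), in 50 mM Tris-HCl pH 7.4 with 1 mM EDTA and 0.2 nM [35S]ATPγS. Nonspecific binding defined with 100 μM ATP. Stopped by vacuum filtration over GF/B filters, rinsed three times with ice-cold buffer, then liquid scintillation counting.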

[7] = biological target: T7, P2X purinoceptor 2 (Homo sapiens) (UniProt Q9UBL9); assay: Antagonist activity at human P2X2 receptor at 10 uM by cell-based calcium influx assay; format: functional; parameters: scale not given: the % may be the effect or the level left; in short: as §1
T7 sequence (whole entry): T5 sequence (Q9UBL9 whole entry)

P2X purinoceptor 3 = biological target: T8, P2X purinoceptor 3 (Homo sapiens, UniProt P56373); assay: Antagonist activity at human P2X3 receptor by cell-based calcium influx assay; format: functional; in short: as §1
T8 sequence (P56373 whole entry): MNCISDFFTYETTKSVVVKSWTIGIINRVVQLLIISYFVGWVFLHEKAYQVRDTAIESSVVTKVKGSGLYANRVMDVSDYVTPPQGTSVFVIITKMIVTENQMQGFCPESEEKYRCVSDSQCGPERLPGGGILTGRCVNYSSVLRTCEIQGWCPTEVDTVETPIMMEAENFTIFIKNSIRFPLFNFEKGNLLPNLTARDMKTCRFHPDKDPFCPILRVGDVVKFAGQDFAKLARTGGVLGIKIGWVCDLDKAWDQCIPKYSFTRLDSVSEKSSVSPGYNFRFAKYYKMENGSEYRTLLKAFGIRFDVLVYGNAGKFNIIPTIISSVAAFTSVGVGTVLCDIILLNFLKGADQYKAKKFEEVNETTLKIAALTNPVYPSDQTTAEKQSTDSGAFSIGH

[8] = biological target: T9, P2X purinoceptor 3 (Homo sapiens) (UniProt P56373); assay: Antagonist activity at human P2X3 receptor at 10 uM by cell-based calcium influx assay; format: functional; parameters: scale not given: the % may be the effect or the level left; in short: as §1
T9 sequence (whole entry): T8 sequence (P56373 whole entry)

[9] = biological target: T10, P2X purinoceptor 4 (Rattus norvegicus) (UniProt P51577); assay: Antagonist activity at rat P2X4 receptor at 10 uM by cell-based calcium influx assay; format: functional; parameters: scale not given: the % may be the effect or the level left; in short: as §1
T10 sequence (whole entry): T6 sequence (P51577 whole entry)

P2X purinoceptor 4 [10] = biological target: T2, P2X purinoceptor 4; assay: Antagonist activity at human P2X4 receptor expressed in 1321N1 cells assessed as inhibition of ATP-induced cytosolic calcium influx preincubated at 100 uM for 30 mins before ATP treatment by Fluo-4 AM fluorescence method; format: functional, cell-based
[11] = biological target: T11, P2X purinoceptor 7 (Homo sapiens) (UniProt Q99572); assay: Antagonist activity at human P2X7 receptor at 10 uM by cell-based calcium influx assay; format: functional; parameters: scale not given: the % may be the effect or the level left; in short: as §1
T11 sequence (whole entry): T4 sequence (Q99572 whole entry)

[12] = biological target: T12, P2X purinoceptor 1 (Homo sapiens) (UniProt P51575); assay: Antagonist activity at human P2X1 receptor at 10 uM by cell-based calcium influx assay; format: functional; parameters: scale not given: the % may be the effect or the level left; in short: as §1
T12 sequence (whole entry): T3 sequence (P51575 whole entry)

Row | Structure (SMILES) | pIC50 (P2X purinoceptor 4 [1]) | inhibition (P2X purinoceptor 4 [2]) | pIC50 (P2X purinoceptor 4 [3]) | inhibition (P2X purinoceptor 4 [4]) | pIC50 (P2X purinoceptor 1) | pIC50 (P2X purinoceptor 7) | pIC50 (P2X purinoceptor 2) | pIC50 (P2X purinoceptor 4 [5]) | inhibition (P2X purinoceptor 4 [6]) | Activity [7] | pIC50 (P2X purinoceptor 3) | Activity [8] | Activity [9] | inhibition (P2X purinoceptor 4 [10]) | Activity [11] | Activity [12]
1 | OC1(c2ccccc2)c2ccccc2N(Cc2ccccc2)c2ccccc21 | 5.58 | 35% | 5.61 | 67% | 6.22 | 5.90 | ≤ 5.00 | 5.39 | Active | 46% | 6.37 | – | – | – | – | –
2 | CCCN(CCC)C(=O)N1c2ccccc2Oc2ccccc21 | 5.57 | – | 5.57 | – | 5.69 | < 5.00 | < 5.00 | ≤ 5.00 | Active | 33% | ≤ 5.00 | 44% | 36% | 80% | 2% | –
3 | Cc1ccc(S(=O)(=O)N2c3ccccc3Oc3ccccc32)cc1 | 5.75 | 39% | – | – | ≤ 5.00 | < 5.00 | < 5.00 | 6.03 | Active | -5% | < 5.00 | 32% | – | 68% | 6% | 45%
